Ten compounds from PMC8829947 (ACS Omega, 2022) can be followed below.

Some results are limits rather than exact numbers.

Assay [1] is described as follows: Zn2+ affinity by competition with colorimetric PAR assay. Type of assay: binding. Particulars: read-out: Kd,Zn2; PAR 100 μM, ZnSO4 10 μM, pH 7.5, 3 h at 25 °C. The method in brief: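 The test compound was titrated into Chelex-100-treated 20 mM HEPES, 100 mM NaCl, pH 7.5, containing PAR 100 μM and ZnSO4 10 μM, then incubated 3 h at 25 °C. Zn2+ displacement from PAR was read as the fall in absorbance at 492 nm. Kd was estimated from the known PAR stability constant at pH 7.4.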

The target in the next assay is NDM-1 (Klebsiella pneumoniae, UniProt C7C422). Put plainly: In vitro enzyme inhibition assay, purified recombinant NDM-1. Type of assay: biochemical. The method in brief:
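Purified recombinant enzyme at 4 nM was preincubated 5–10 min at RT with varying inhibitor concentrations. Buffer was 50 mM HEPES pH 7.5, 0.2% DMSO, 1% PEG 4000, with either 10 μM ZnSO4 or no zinc (Chelex-100-treated, 2 h, filtered). Reactions were started with nitrocefin (30 μM final, A490) or meropenem (50 μM final, A300) and followed 60 s. IC50 came from the linear portion of progress curves. Duplicates.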

The test system of assay [2] is E. coli expressing blaNDM-1. Put plainly: Meropenem rescue concentration, antimicrobial susceptibility test. The format is cell-based, Escherichia coli. To be noted: for RC in MHB, NDM-1: rescue concentration at meropenem 2 μg/mL. A digest of the protocol: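 Checkerboard broth microdilution in Mueller–Hinton broth against E. coli carrying the plasmid-borne MBL gene. Meropenem used five 2-fold dilutions and the test compound six 2-fold dilutions, within 0.5–64 μg/mL; the test compound was dissolved in water or 50% methanol. Inoculum was adjusted to OD625 0.08–0.10, then diluted 200-fold. Incubation was 20 h static at 37 °C, read at OD600. RC is the compound concentration restoring susceptibility at meropenem 2 μg/mL. ≥2 replicates.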

The mark [3] stands for this setting: IC50 NDM-1 + Zn, Zn2+-supplemented (10 μM) buffer.
The mark [4] stands for this setting: IC50 NDM-1 - Zn, Zn2+-depleted (Chelex-100-treated) buffer.

NDM-1, sequence (C7C422 29-270, looked up, species assumed): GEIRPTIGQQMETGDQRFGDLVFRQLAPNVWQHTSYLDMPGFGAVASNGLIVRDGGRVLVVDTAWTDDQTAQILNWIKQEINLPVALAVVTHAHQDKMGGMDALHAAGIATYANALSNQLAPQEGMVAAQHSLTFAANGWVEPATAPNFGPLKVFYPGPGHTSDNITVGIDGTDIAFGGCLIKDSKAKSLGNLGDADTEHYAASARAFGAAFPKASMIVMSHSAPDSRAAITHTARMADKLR

For orientation: Kd means a measure of binding affinity in units of concentration. In general, IC50 refers to the concentration at which inhibition is half-maximal. For `N=C(N)NCCC[C@H](NC[C@H](NC[C@H](N)C(=O)O)C(=O)O)C(=O)O` [Compound 17, ((S)-2-(((S)-2-Amino-2-carboxyethyl)amino)-2-carboxyethyl)-L-arginine], the Kd in assay [1] turned out to be 24 ± 6 nM. Moreover, the results for the 50% inhibitory concentration (IC50) at NDM-1 (setting [3]) and at NDM-1 (setting [4]) were greater than 100 µM and greater than 1000 µM, respectively. The “RC in MHB, NDM-1” value in assay [2] was greater than 64 µg/mL.
Taken in the same sequence, the figures for `N[C@@H](CN[C@@H](CNC(CS)C(=O)O)C(=O)O)C(=O)O` (stereo in doubt) [Compound 12, (S)-2-Amino-3-(((S)-1-carboxy-2-(((R)-1-carboxy-2-mercaptoethyl)amino)ethyl)amino)propanoic Acid] were 4.4 ± 1.8 nM, 404 ± 18.2 µM, 5.8 ± 0.5 µM and 32 µg/mL.
Regarding `N[C@@H](CN[C@@H](CN[C@@H](Cc1cccs1)C(=O)O)C(=O)O)C(=O)O` [Compound 23, (S)-2-Amino-3-(((S)-1-carboxy-2-(((S)-1-carboxy-2-(thiophen-2-yl)ethyl)amino)ethyl)amino)propanoic Acid], the Kd in assay [1] worked out at 4.2 ± 2.5 nM. The 50% inhibitory concentration (IC50) on NDM-1 (setting [3]) was 42.2 ± 4.1 µM; at NDM-1 (setting [4]), 9.7 ± 1.7 µM. In addition, the “rescue concentration (RC), biological activity” value in assay [2] (meropenem 2 μg/mL, resistant E. coli, MBL not given) is listed as greater than 8 μg/mL. In addition, the “RC in MHB, NDM-1” value in assay [2] was 64 µg/mL.
As to `N[C@@H](CN[C@@H](CN[C@@H](CCS)C(=O)O)C(=O)O)C(=O)O` [Compound 13, ((S)-2-(((S)-2-Amino-2-carboxyethyl)amino)-2-carboxyethyl)-L-homocysteine], the IC50 is greater than 100 µM at NDM-1 (setting [3]) and greater than 1000 µM at NDM-1 (setting [4]). For the same compound, in assay [2], the “RC in MHB, NDM-1” value was found to be 64 µg/mL.
For the compound `NCC(=O)N[C@@H](CN[C@@H](CN[C@@H](CC(=O)O)C(=O)O)C(=O)O)C(=O)O` [Compound 1, ((S)-2-(((S)-2-(2-Aminoacetamido)-2-carboxyethyl)amino)-2-carboxyethyl)-L-aspartic Acid], in assay [1], the Kd came out at 19.9 ± 3.2 nM. Moreover, the IC50 on NDM-1 (setting [3]) is greater than 100 µM; on NDM-1 (setting [4]), greater than 500 µM. Also, in assay [2], the “RC in MHB, NDM-1” value was greater than 64 µg/mL.
Taken in the same sequence, the figures for `N[C@@H](CN[C@@H](CN[C@@H](CC(=O)O)C(=O)O)C(=O)O)CSCCO` [Compound 8, ((S)-2-(((S)-2-Amino-3-((2-hydroxyethyl)thio)propyl)amino)-2-carboxyethyl)-L-aspartic Acid] were 60 ± 13 nM, greater than 250 µM, greater than 500 µM and 64 µg/mL.
Regarding `N[C@@H](CN[C@@H](CN[C@@H](CC(=O)O)C(=O)O)CSc1ccccc1)C(=O)O` [Compound 9, ((S)-2-(((S)-2-Amino-2-carboxyethyl)amino)-3-(phenylthio)propyl)-L-aspartic Acid], in assay [1], the Kd is 2.3 ± 1.9 nM. The figures for the IC50 on NDM-1 (setting [3]) and at NDM-1 (setting [4]) were 58 ± 5 µM and greater than 500 µM, respectively. For the same compound, in assay [2], the “RC in MHB, NDM-1” value is greater than 64 µg/mL.
Taken in the same sequence, the figures for `N[C@@H](CN[C@@H](CN[C@@H](CO)C(=O)O)C(=O)O)C(=O)O` [Compound 19, (S)-2-Amino-3-(((S)-1-carboxy-2-(((S)-1-carboxy-2-hydroxyethyl)amino)ethyl)amino)propanoic Acid] were 4.5 ± 1.75 nM, 80 ± 0.7 µM, greater than 1000 µM and 32 µg/mL.
On to `Cc1ccc(SC[C@@H](N)CN[C@@H](CN[C@@H](CC(=O)O)C(=O)O)C(=O)O)cc1` [Compound 5, ((S)-2-(((S)-2-Amino-3-(P-tolylthio)propyl)amino)-2-carboxyethyl)-L-aspartic Acid], for which the Kd in assay [1] stood at 1.4 ± 0.56 nM. In addition, the IC50 was found to be 104 ± 2 µM on NDM-1 (setting [3]) and 97.2 ± 34.2 µM on NDM-1 (setting [4]). Besides, in assay [2], the “RC in MHB, NDM-1” value stood at 32 µg/mL.
In the case of `CN[C@@H](CN[C@@H](CN[C@@H](CC(=O)O)C(=O)O)C(=O)O)C(=O)O` [Compound 3, ((S)-2-Carboxy-2-(((S)-2-carboxy-2-(methylamino)ethyl)amino) Ethyl)-L-aspartic Acid], the Kd in assay [1] amounted to 8.7 ± 0.9 nM. Moreover, the results for the IC50 on NDM-1 (setting [3]) and at NDM-1 (setting [4]) were 95.3 ± 3 µM and greater than 500 µM, respectively.
